The record followed here is ChEMBL document CHEMBL2429857, “Synthesis and pharmacological evaluation of pyrazolopyrimidopyrimidine derivatives: anti-inflammatory agents with gastroprotective effect in rats” (2013).

The subject of assay [1] is Rattus norvegicus. Briefly: Gastroprotective activity in Wistar rat assessed as inhibition of HCl/ethanol-induced gastric ulcer at 100 mg/kg, ip administered 30 mins prior to HCl/ethanol challenge measured after 1 hr relative to vehicle-treated control. The class given is functional. Conditions: Stomach, route intraperitoneal. A digest of the protocol: (§1)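 Male Wistar rats (150–170 g), fasted 24 h, six per group. Vehicle (Tween 80/ethanol/saline 1/1/18) or treatment given i.p.; 30 min later, oral 150 mM HCl/EtOH (40:60, v/v), 1 ml/100 g. Killed 1 h afterwards. Stomachs opened along the greater curvature and stretched out. Summed lesion length (mm) taken as lesion index; % inhibition against vehicle controls. Mean ± SEM, Student's t test.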

The test system of assay [2] is Rattus norvegicus. Description: Antiinflammatory activity in Wistar rat assessed as inhibition of carrageenan-induced paw edema at 50 mg/kg, ip administered 30 mins prior to carrageenan challenge measured after 1 hr relative to vehicle-treated control. Format: functional. Particulars: route intraperitoneal. An outline of the steps:
(§2)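 Adult male Wistar rats (150–170 g), fasted overnight with water, n = 6 per group. Vehicle (Tween 80/absolute ethanol/0.9 % saline 1:1:18; 2.5 ml/kg) or drug given i.p. 30 min before 0.05 ml of 1 % carrageenan into the left hind paw. Paw volume to the tibiotarsal joint measured by plethysmometer at 0, 1, 3, 5 h. Oedema = VT − V0; % inhibition against vehicle controls. Mean ± SEM, Student's t test.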
Background: The carrageenan paw model is a standard test of acute inflammation.

Assay [3] concerns Rattus norvegicus. Briefly: Antiinflammatory activity in Wistar rat assessed as inhibition of carrageenan-induced paw edema at 100 mg/kg, ip administered 30 mins prior to carrageenan challenge measured after 1 hr relative to vehicle-treated control. Format: functional. Conditions: route intraperitoneal. An outline of the steps: as §2
The subject of assay [4] is Rattus norvegicus. Briefly: Antiinflammatory activity in ip dosed Wistar rat assessed as inhibition of carrageenan-induced paw edema administered 30 mins prior to carrageenan challenge measured after 1 to 5 hrs relative to vehicle-treated control. The class given is functional, organism-based. An outline of the steps:
as §2

Assay [5] has as its system Rattus norvegicus. Description: Antiinflammatory activity in Wistar rat assessed as inhibition of carrageenan-induced paw edema at 50 mg/kg, ip administered 30 mins prior to carrageenan challenge measured after 5 hrs relative to vehicle-treated control. Format: functional. Conditions: route intraperitoneal. A digest of the protocol:
as §2

For assay [6], the system named is Rattus norvegicus. Briefly: Antiinflammatory activity in Wistar rat assessed as inhibition of carrageenan-induced paw edema at 100 mg/kg, ip administered 30 mins prior to carrageenan challenge measured after 5 hrs relative to vehicle-treated control. Format: functional. Particulars: route intraperitoneal. An outline of the steps:
as §2

Assay [7] has as its system Rattus norvegicus. Description: Antiinflammatory activity in Wistar rat assessed as inhibition of carrageenan-induced paw edema at 50 mg/kg, ip administered 30 mins prior to carrageenan challenge measured after 3 hrs relative to vehicle-treated control. Particulars: route intraperitoneal. Format: functional. A digest of the protocol:
as §2

For assay [8], the system named is Rattus norvegicus. Briefly: Gastroprotective activity in Wistar rat assessed as inhibition of HCl/ethanol-induced gastric ulcer at 50 mg/kg, ip administered 30 mins prior to HCl/ethanol challenge measured after 1 hr relative to vehicle-treated control. The class given is functional. Particulars: Stomach, route intraperitoneal. An outline of the steps: as §1
Assay [9] deals with Rattus norvegicus. Briefly: Antiinflammatory activity in Wistar rat assessed as inhibition of carrageenan-induced paw edema at 100 mg/kg, ip administered 30 mins prior to carrageenan challenge measured after 3 hrs relative to vehicle-treated control. The class given is functional. Particulars: route intraperitoneal. A digest of the protocol: as §2

In general, inhibition in vivo refers to the relative decrease from the control value, in per cent.

Take `CN/C(=N\CCSCc1nc[nH]c1C)NC#N` [CIMETIDINE]: in [1], the inhibition in vivo at 100 mg/kg came to 74%.
Consider `Cc1nc2c3c(C)nn(-c4ccccc4)c3ncn2c(=N)c1C#N`, for which the inhibition in vivo at 50 mg/kg in assay [2] amounted to 59.2%; in [5], 58%; in [7], 59%; in [8], 68.4%. Moreover, the values for the inhibition in vivo at 100 mg/kg in [3], in assay [6] and in assay [9] were 92.2%, 62.8% and 71.4%, respectively. The inhibition result in [4] was “Dose-dependent effect”.
Take `CCOC(=O)c1c(CC)nc2c3c(C)nn(-c4ccccc4)c3ncn2c1=N`: the inhibition in vivo at 50 mg/kg in assay [2] is 32%; in assay [5] it was 25.1%; in assay [7], 28.8%; in [8] it was 40.2%. Moreover, the inhibition in vivo at 100 mg/kg in assay [3] amounted to 65.7%; in [1], 52.2%; in assay [6], 40.2%; in [9], 42.9%. In [4], the inhibition entry was “Dose-dependent effect”.
`Cc1nn(-c2ccccc2)c2ncn3c(=N)c(C#N)cnc3c12`: the inhibition in vivo at 50 mg/kg is 42.6% in assay [2], 39.8% in assay [5], 40.6% in [7] and 48.6% in [8]. In addition, the inhibition in vivo at 100 mg/kg in [3] was 80.4%; in assay [1] it was 64.7%; in assay [6], 58.1%; in [9] it was 56.8%. Besides, in assay [4], the inhibition result is “Dose-dependent effect”.
For `CCOC(=O)c1c(C)nc2c3c(C)nn(-c4ccccc4)c3ncn2c1=N`, the inhibition in vivo at 50 mg/kg in [2] was 62.3%; in assay [5], 59.4%; in assay [7], 60%; in assay [8] it was 72.5%. For the same compound, the inhibition in vivo at 100 mg/kg came out at 94.2% in [3], 91.4% in [1], 68.8% in assay [6] and 82.8% in assay [9]. In addition, the inhibition result in [4] was “Dose-dependent effect”.
